The values that follow come from article PMC7981784 (Journal of medicinal chemistry, 2020).

The structures appear in SMILES notation.

One data set deals with HL60 (No MLL fusion). The data set is described as follows: Cell growth inhibition assay. The class given is cell-based, human. Particulars: ratio of cell growth IC50 values.
The next data set concerns SCID mice. Nature of the data set: Tolerability studies in mice. Type of data set: in vivo. The method, boiled down:
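Female SCID mice, three per group, were dosed with test compound on days 1, 3 and 5 for one week. Mice were weighed and checked for clinical signs of toxicity. Weight loss greater than 10% was counted as toxic.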

Data set [1] has as its system HOXA9 gene expression. The data set is described as follows: Pharmacodynamics in MV4. The following applies: for effect in suppressing expression of HOXA9 gene: single intravenous dose 10 mg/kg, 24 hr, MV4;11 tumors in mice. The class given is in vivo, mice. The method, boiled down: (§1)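 Mice bearing subcutaneous MV4;11 xenografts received a single IV dose of vehicle or test compound: 10 mg/kg with tumors taken at 24 h, or 25 mg/kg with tumors taken at 6, 24 and 48 h; 3 mice per time point. Tumors were snap-frozen in liquid N2 and powdered. Total RNA was reverse-transcribed and HOXA9 and MEIS1 quantified by TaqMan real-time PCR. Comparative Ct method, normalized to GAPDH, expressed relative to vehicle.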

Another data set deals with MV4;11 xenograft tumor. Nature of the data set: In vivo antitumor efficacy in the MV4. The gist of the method:
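Female C.B-17 SCID mice received 5 × 10^6 MV4;11 cells subcutaneously in the flank, in 1:1 PBS/Matrigel (final Matrigel 5 mg/mL). At tumor volumes of 60–140 mm3, mice were randomized into groups of 7. Test compound was given IV in 10% PEG 400:3% Cremophor EL:87% PBS at 10 or 25 mg/kg, every other day, 3 times per week, for 11 doses; controls got vehicle. Caliper volume = (A×B2)/2. Tumor volume and body weight were measured 2–3 times weekly during treatment and at least weekly afterwards.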

The test system of data set [2] is MEIS1 gene expression. Nature of the data set: Pharmacodynamics in MV4. The class given is in vivo, mice. The following applies: single intravenous dose 25 mg/kg; 6, 24 and 48 h. The method, boiled down: as §1
For data set [3], the system named is HOXA9 gene expression. Particulars: single dose 50 mg/kg intravenous; previous study; cited from earlier work.
In data set [4] the test system is MEIS1 gene expression. Particulars: single dose 50 mg/kg intravenous; previous study; cited from earlier work.
The mark [5] stands for this setting: 25 mg/kg every other day (three times a week) for one week.
The mark [6] stands for this setting: intravenous 10 mg/kg every other day (three times a week) for one week.

In the case of `COC(=O)N[C@H]1CCC[C@@H]1[C@](CN(C)C)(c1cccc(F)c1)C1CCN(CC2CN(c3ccc(S(=O)(=O)C4CN(C(=O)/C=C/CN(C)C)C4)cc3)C2)CC1` [Compound 9, Methyl ((1S,2R)-2-((S)-2-(dimethylamino)-1-(1-((1-(4-((1-((E)-4-(dimethylamino)but-2-enoyl)azetidin-3-yl)sulfonyl)phenyl)azetidin-3-yl)methyl)piperidin-4-yl)-1-(3-fluorophenyl)ethyl)cyclopentyl)carbamate], the “cellular selectivity for MV4;11 and MOLM-13 cell lines over HL-60 cell line” value in the data set with HL60 (No MLL fusion) was above 300 times.

The compound `COC(=O)N[C@H]1CCC[C@@H]1[C@](CN1CCC1)(c1cccc(F)c1)C1CCN(CC2CN(c3ccc(S(=O)(=O)C4CN(C(=O)/C=C/CN(C)C)C4)cc3)C2)CC1` [Compound 10, Methyl ((1S,2R)-2-((S)-2-(azetidin-1-yl)-1-(1-((1-(4-((1-((E)-4-(dimethylamino)but-2-enoyl)azetidin-3-yl)sulfonyl)phenyl)azetidin-3-yl)methyl)piperidin-4-yl)-1-(3-fluorophenyl)ethyl)cyclopentyl)carbamate] gave an animal weight loss in the data set on SCID mice (setting [5]) above 10%. Besides, the tolerability entry with SCID mice (setting [6]) is “well tolerated”. Also, the “effect in suppressing expression of HOXA9 gene” value (from here on “effect in suppressing expression”) with HOXA9 gene expression [1] was “significant but modest effect”. In the data set with HL60 (No MLL fusion), the “cellular selectivity for MV4;11 and MOLM-13 cell lines over HL-60 cell line” value is reported as above 300 times.

As to `COC(=O)N[C@H]1CCC[C@@H]1[C@](CN1CCC1)(c1cccc(F)c1)C1CCN(CC2CN(c3ccc(S(=O)(=O)C4CN(C(=O)/C=C/CN5CCC5)C4)cc3)C2)CC1` [Compound 14, Methyl ((1S,2R)-2-((S)-2-(azetidin-1-yl)-1-(1-((1-(4-((1-((E)-4-(azetidin-1-yl)but-2-enoyl)azetidin-3-yl)sulfonyl)phenyl)azetidin-3-yl)methyl)piperidin-4-yl)-1-(3-fluorophenyl)ethyl)cyclopentyl)carbamate], in the data set with HL60 (No MLL fusion), the “cellular selectivity for MLL leukemia cells over HL-60 (non-MLL leukemia cells)” value was above 700 fold.

Compound `COC(=O)N[C@H]1CCC[C@@H]1[C@](CN1CCC1)(c1cccc(F)c1)C1CCN(CC2CN(c3ccc(S(=O)(=O)C4CN(C(=O)/C=C/CN5CCCC5)C4)cc3)C2)CC1` [Compound 15, Methyl ((1S,2R)-2-((S)-2-(azetidin-1-yl)-1-(3-fluorophenyl)-1-(1-((1-(4-((1-((E)-4-(pyrrolidin-1-yl)but-2-enoyl)azetidin-3-yl)sulfonyl)phenyl)azetidin-3-yl)methyl)piperidin-4-yl)ethyl)cyclopentyl)carbamate] came in with an animal weight loss with SCID mice (setting [5]) above 10%. Further, the tolerability entry in the data set with SCID mice (setting [6]) is on record as “well tolerated”. For the same compound, in the data set with HOXA9 gene expression [1], the “effect in suppressing expression” value is “significant but modest effect”. For the same compound, in the data set on HL60 (No MLL fusion), the “cellular selectivity for MLL leukemia cells over HL-60 (non-MLL leukemia cells)” value is above 200 fold.

As to `COC(=O)N[C@H]1CCC[C@@H]1[C@](CN1CCC1)(c1cccc(F)c1)C1CCN(CC2CN(c3ccc(S(=O)(=O)C4CN(C(=O)/C=C/CN5CCCCC5)C4)cc3)C2)CC1` [Compound 16, Methyl ((1S,2R)-2-((S)-2-(azetidin-1-yl)-1-(3-fluorophenyl)-1-(1-((1-(4-((1-((E)-4-(piperidin-1-yl)but-2-enoyl)azetidin-3-yl)sulfonyl)phenyl)azetidin-3-yl)methyl)piperidin-4-yl)ethyl)cyclopentyl)carbamate], the “effect on tumor growth over vehicle control” value in the data set on MV4;11 xenograft tumor (10 mg/kg IV every other day, 3 times per week, 11 doses) is on record as “no effect on tumor growth”. In addition, the “body weight change and drug-related toxicity” value in the data set on MV4;11 xenograft tumor (10 or 25 mg/kg IV, during and after treatment) is given as “no significant weight change”. Besides, the tolerability entry with SCID mice (setting [5]) and in the data set on SCID mice (setting [6]) was “well tolerated” throughout. Moreover, in the data set with HOXA9 gene expression [1], the “effect in suppressing expression” value is recorded as “significant but modest effect”. Besides, in the data set on HOXA9 gene expression [1] (single intravenous dose 25 mg/kg, 6, 24 and 48 h), the “suppression of HOXA9 gene expression in tumor tissue” value is given as “effectively suppresses”. The “suppression of MEIS1 gene expression in tumor tissue” value in the data set with MEIS1 gene expression [2] is given as “effectively suppresses”.

`COC(=O)N[C@H]1CCC[C@@H]1[C@](C#N)(c1cccc(F)c1)C1CCN(CC2CN(c3ccc(S(=O)(=O)C4CN(C(=O)/C=C/CN(C)C)C4)cc3)C2)CC1` [Compound M-525]: in the data set on HOXA9 gene expression [3], the “suppression of HOXA9 gene expression in MV4;11 xenograft tumor tissue” value was “strong suppression”. For the same compound, in the data set on MEIS1 gene expression [4], the “suppression of MEIS1 gene expression in MV4;11 xenograft tumor tissue” value is listed as “strong suppression”.
